Activity calls are given as the source filed them.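 How the source made its calls: active means at least one off-target enzyme showing weaker fluorescent probe labeling in any proteome panel; inactive means no off-target enzyme affected in any panel.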

In this experiment the test system is Membrane Proteome. As to the kind of experiment: anti-target inhibition in MCF7 proteome, late-stage follow-up, selectivity assay for PAD4 inhibitor project, cell lysate, gel-based fluorescence, soluble and membrane fractions (AID 651628). Particulars: CA-Rh gel-based ABPP, anti-target count, at 10 µM, hits give high values. The gist of the method: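 Test system: MCF7 cell proteome, soluble or membrane fraction / Amount: proteome protein concentration of 1 mg/ml / Schedule: compound 1 h, probe 1 h, 25 °C / Buffer or medium: DPBS / Detection: SDS-PAGE separation with in-gel fluorescence scanning of labelled bands / Also added: Chloroacetamide-rhodamine (CA-Rh) labelling probe, 10 µM / Doses: compound at 10 or 50 µM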
For the compound `COC(=O)c1cccc(-c2ccc3c(n2)C(=O)C(N)=CC3=O)n1`, the number of anti-targets was 0 (inactive). `COC(=O)c1nc(C(=O)OC)c(NC(C)=O)c(-c2ccccc2Br)c1C`: the number of anti-targets was 0 (inactive). On to `NC1=CC(=O)c2ccc(-c3ccccn3)nc2C1=O`, for which the number of anti-targets is 0 (inactive). As for `O=C1C(O)=C(O)C(=O)c2ncccc21`, the figure is 2 (active); as for `COC1=CC(=O)c2nc(C#N)ccc2C1=O`, > 5 (active). With `COC1=C(Br)C(=O)c2ncccc2C1=O`, the number of anti-targets was > 5 (active). For the compound `COC1=C(Br)C(=O)c2nc(-c3ccccn3)ccc2C1=O`, the number of anti-targets is > 5 (active). As to `COC(=O)c1cccc(-c2ccc3c(n2)C(=O)C(Br)=CC3=O)n1`, the number of anti-targets is 0 (inactive). `NC1=CC(=O)c2ccc(-c3cccc(C(=O)O)n3)nc2C1=O`: the number of anti-targets was 0 (inactive). Consider `COC1=C(N)C(=O)c2ncccc2C1=O`, for which the number of anti-targets is 0 (inactive). On to `COC1=C(I)C(=O)c2nc(C#N)ccc2C1=O`, for which the number of anti-targets was > 5 (active). `COC1=C(N)C(=O)c2nc(-c3nc(C(=O)O)c(C)c(-c4ccc(OC)c(OC)c4O)c3N)ccc2C1=O`: the number of anti-targets was 0 (inactive). In the case of `O=C1C=C(Br)C(=O)c2ncccc21`, the number of anti-targets was > 5 (active). In the case of `NC1=CC(=O)c2cccnc2C1=O`, the number of anti-targets is 0 (inactive).

Values taken from PubChem BioAssay AID651628 (The Scripps Research Institute Molecular Screening Center, 2012).
